These results are taken from ChEMBL document CHEMBL4673224, “Synthesis of 7-benzylguanosine cap-analogue conjugates for eIF4E targeted degradation” (Eur J Med Chem, 2019).

The source made the active and inactive calls. No cut-off for these calls is given here.

Test [1] has as its target Eukaryotic translation initiation factor 4E (Homo sapiens) (UniProt P06730). The test can be described thus: Inhibition of eIF4E binding to m7GDP in immobilized resin with HEK293 lysate at 500 uM by western blot analysis based competitive binding assay. To be noted: time 12.0 hrs. Type of test: subcellular. The method, boiled down:
(§1)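 350 μg protein bound to m7GDP agarose for 2 h at 4 °C, washed, then exposed to compound in Buffer A overnight. Bound protein eluted in LDS buffer and probed with anti-eIF4E antibody. m7GDP is the positive control and DMSO the negative control.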
Background: In western blotting, separated proteins are transferred to a membrane and probed.

Test [2] deals with T1, Protein cereblon/Eukaryotic translation initiation factor 4E (Homo sapiens) (UniProt P06730+Q96SW2). The test can be described thus: Protac activity at E3-ligase/eIF4E in human K562 cells assessed as intracellular eIF4E degradation by Western blot analysis. The class given is cell-based.
T1 sequence (P06730 whole entry, looked up): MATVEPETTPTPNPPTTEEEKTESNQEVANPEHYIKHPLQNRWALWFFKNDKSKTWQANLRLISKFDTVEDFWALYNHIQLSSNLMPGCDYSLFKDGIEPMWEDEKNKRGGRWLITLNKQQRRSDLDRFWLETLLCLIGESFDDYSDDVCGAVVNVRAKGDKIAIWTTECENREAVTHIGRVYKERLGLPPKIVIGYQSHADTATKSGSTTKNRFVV
T1 sequence (Q96SW2 whole entry, looked up): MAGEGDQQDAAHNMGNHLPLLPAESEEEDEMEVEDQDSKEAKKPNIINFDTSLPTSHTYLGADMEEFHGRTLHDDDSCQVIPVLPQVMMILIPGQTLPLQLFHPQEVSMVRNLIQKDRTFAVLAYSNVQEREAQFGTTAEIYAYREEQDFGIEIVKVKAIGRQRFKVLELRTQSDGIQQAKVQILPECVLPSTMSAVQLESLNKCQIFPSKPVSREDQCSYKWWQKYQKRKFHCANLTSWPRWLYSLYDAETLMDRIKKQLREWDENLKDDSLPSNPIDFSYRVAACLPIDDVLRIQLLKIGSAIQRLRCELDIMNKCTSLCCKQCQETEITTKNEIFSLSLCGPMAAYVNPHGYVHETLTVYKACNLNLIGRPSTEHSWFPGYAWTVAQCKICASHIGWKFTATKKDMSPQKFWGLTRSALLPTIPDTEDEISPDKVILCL
The target of test [3] is T1, Protein cereblon/Eukaryotic translation initiation factor 4E (Homo sapiens). The test can be described thus: Protac activity at E3-liagse/eIF4E in human MDA-MB-231 cells assessed as reduction in eIF4E protein level at 25 to 200 uM after 24 to 72 hrs. The class given is cell-based. To be noted: dose 25-200 µM, time 24-72 hrs. The method, boiled down:
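MDA-MB-231 cells are grown in RPMI-1640 with 10% FBS and 1 mM glutamine at 37 °C under 5% CO2. Cells are exposed to compound at 25–200 μM for 24–72 h, and eIF4E protein level is then assessed.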

Test [4] concerns the target Eukaryotic translation initiation factor 4E (Homo sapiens) (UniProt P06730). The test can be described thus: Inhibition of eIF4E binding to m7GMP in immobilized resin with HEK293 lysate at 500 uM by western blot analysis based competitive binding assay. The class given is subcellular. The method, boiled down:
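Cap pull-down is carried out on m7GMP agarose. HEK293 lysate is freeze-thawed thrice and cleared at 20,000 × g, and 350 μg protein is loaded for 2 h at 4 °C. After washes, the resin is incubated overnight with 500 μM compound in Buffer A (50 mM HEPES-KOH pH 7.5, 150 mM KCl). eIF4E remaining on the resin is read by anti-eIF4E western blot. m7GMP is the positive control and DMSO the negative control.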

Test [5] has the same target. The test can be described thus: Inhibition of eIF4E binding to m7GDP in immobilized resin with HEK293 lysate by western blot analysis based competitive binding assay. The class given is subcellular. To be noted: dose 50-500 µM. The method in brief: as §1

Chain of Eukaryotic translation initiation factor 4E (Homo sapiens) (P06730 whole entry): as the sequence (P06730 whole entry, looked up) above

Take `Nc1nc2c(ncn2[C@@H]2O[C@H](COP(=O)(O)OP(=O)(O)NCCOCCOCCOCCC(=O)Nc3cccc4c3CN(C3CCC(=O)NC3=O)C4=O)[C@@H](O)[C@H]2O)c(=O)[nH]1` (stereo partly drawn): the inhibition result in test [1] is “inactive”. For the same compound, the result in test [2] was inactive.

Take `Nc1nc2c(ncn2[C@@H]2O[C@H](COP(=O)(O)OP(=O)(O)NCCCCCC(=O)Nc3cccc4c3CN(C3CCC(=O)NC3=O)C4=O)[C@@H](O)[C@H]2O)c(=O)[nH]1` (stereo partly drawn): in test [1], the inhibition result is “inactive”.

For `Nc1nc2c(c(=O)[nH]1)[n+](Cc1ccc(F)cc1)cn2[C@@H]1O[C@H](COP(=O)(O)OP(=O)(O)NCCCCCC(=O)Nc2cccc3c2CN(C2CCC(=O)NC2=O)C3=O)[C@@H](O)[C@H]1O` (stereo partly drawn), in test [1], the inhibition result was “Active”. Further, the result in test [3] was inactive.

As for `Nc1nc2c(c(=O)[nH]1)[n+](Cc1ccccc1)cn2[C@@H]1O[C@H](COP(=O)(O)NCCCCCC(=O)Nc2cccc3c2CN(C2CCC(=O)NC2=O)C3=O)[C@@H](O)[C@H]1O` (stereo partly drawn), the inhibition entry in test [4] is “inactive”.

On to `Nc1nc2c(c(=O)[nH]1)[n+](Cc1ccccc1)cn2[C@@H]1O[C@H](COP(=O)(O)OP(=O)(O)NCCOCCOCCOCCC(=O)Nc2cccc3c2CN(C2CCC(=O)NC2=O)C3=O)[C@@H](O)[C@H]1O` (stereo partly drawn), for which the inhibition entry in test [1] is “Active”. In addition, the outcome in test [2] and in test [3] was inactive.

On to `Nc1nc2c(c(=O)[nH]1)[n+](Cc1ccccc1)cn2[C@@H]1O[C@H](COP(=O)(O)OP(=O)(O)NCCOCCOCCOCCOCCOCCOCCOCCC(=O)Nc2cccc3c2CN(C2CCC(=O)NC2=O)C3=O)[C@@H](O)[C@H]1O` (stereo partly drawn), for which the inhibition entry in test [1] is “Active”. Also, the outcome in test [3] was inactive.

As for `Cc1ncsc1-c1ccc(CNC(=O)C2C[C@H](O)CN2C(=O)[C@@H](NC(=O)CCCCCNP(=O)(O)OP(=O)(O)OC[C@H]2O[C@@H](n3c[n+](Cc4ccccc4)c4c(=O)[nH]c(N)nc43)[C@H](O)[C@@H]2O)C(C)(C)C)cc1` (stereo partly drawn), the inhibition entry in test [1] is “Active”. The result in test [2] and in test [3] was inactive.

Take `Nc1nc2c(c(=O)[nH]1)[n+](Cc1ccc(F)cc1)cn2[C@@H]1O[C@H](COP(=O)(O)NCCCCCC(=O)Nc2cccc3c2CN(C2CCC(=O)NC2=O)C3=O)[C@@H](O)[C@H]1O` (stereo partly drawn): the inhibition result in test [4] was “inactive”.

`Nc1nc2c(c(=O)[nH]1)[n+](Cc1ccccc1)cn2[C@@H]1O[C@H](COP(=O)(O)OP(=O)(O)NCCCCCC(=O)Nc2cccc3c2CN(C2CCC(=O)NC2=O)C3=O)[C@@H](O)[C@H]1O` (stereo partly drawn): the inhibition result in test [1] was “Active”. The inhibition result in test [5] is “Dose-dependent effect”. The outcome in test [3] was inactive.

Turning to `Cc1ncsc1-c1ccc(CNC(=O)C2C[C@H](O)CN2C(=O)[C@@H](NC(=O)CCCCCNP(=O)(O)OP(=O)(O)OC[C@H]2O[C@@H](n3cnc4c(=O)[nH]c(N)nc43)[C@H](O)[C@@H]2O)C(C)(C)C)cc1` (stereo partly drawn), in test [1], the inhibition result was “inactive”. Besides, in test [2], the result was inactive.

For the compound `Nc1nc2c(ncn2[C@@H]2O[C@H](COP(=O)(O)NCCCCCC(=O)Nc3cccc4c3CN(C3CCC(=O)NC3=O)C4=O)[C@@H](O)[C@H]2O)c(=O)[nH]1` (stereo partly drawn), the inhibition result in test [4] was “inactive”.

As for `Nc1nc2c(c(=O)[nH]1)[n+](Cc1ccc(F)cc1)cn2[C@@H]1O[C@H](COP(=O)(O)OP(=O)(O)NCCOCCOCCOCCC(=O)Nc2cccc3c2CN(C2CCC(=O)NC2=O)C3=O)[C@@H](O)[C@H]1O` (stereo partly drawn), the inhibition entry in test [1] is “Active”. The outcome in test [2] and in test [3] was inactive.

Take `Nc1nc2c(ncn2[C@@H]2O[C@H](COS(=O)(=O)NC(=O)CCC(=O)NCCCCCC(=O)Nc3cccc4c3CN(C3CCC(=O)NC3=O)C4=O)[C@@H](O)[C@H]2O)c(=O)[nH]1` (stereo partly drawn): the inhibition entry in test [4] was “inactive”.

With `Cc1ncsc1-c1ccc(CNC(=O)C2C[C@H](O)CN2C(=O)[C@@H](NC(=O)CCCCCNP(=O)(O)OP(=O)(O)OC[C@H]2O[C@@H](n3c[n+](Cc4ccc(F)cc4)c4c(=O)[nH]c(N)nc43)[C@H](O)[C@@H]2O)C(C)(C)C)cc1` (stereo partly drawn), in test [1], the inhibition result was “Active”. Also, the result in test [2] and in test [3] was inactive.

For `Nc1nc2c(c(=O)[nH]1)[n+](Cc1ccc(F)cc1)cn2[C@@H]1O[C@H](COP(=O)(O)OP(=O)(O)NCCOCCOCCOCCOCCOCCOCCOCCC(=O)Nc2cccc3c2CN(C2CCC(=O)NC2=O)C3=O)[C@@H](O)[C@H]1O` (stereo partly drawn), in test [1], the inhibition result is “Active”. In addition, the result in test [3] was inactive.

Turning to `Nc1nc2c(c(=O)[nH]1)[n+](Cc1ccccc1)cn2[C@@H]1O[C@H](COS(=O)(=O)NC(=O)CCC(=O)NCCCCCC(=O)Nc2cccc3c2CN(C2CCC(=O)NC2=O)C3=O)[C@@H](O)[C@H]1O` (stereo partly drawn), the inhibition entry in test [4] is “inactive”.

Consider `Nc1nc2c(c(=O)[nH]1)[n+](Cc1ccc(F)cc1)cn2[C@@H]1O[C@H](COS(=O)(=O)NC(=O)CCC(=O)NCCCCCC(=O)Nc2cccc3c2CN(C2CCC(=O)NC2=O)C3=O)[C@@H](O)[C@H]1O` (stereo partly drawn), for which, in test [4], the inhibition result is “inactive”.

For `Nc1nc2c(ncn2[C@@H]2O[C@H](COP(=O)(O)OP(=O)(O)NCCOCCOCCOCCOCCOCCOCCOCCC(=O)Nc3cccc4c3CN(C3CCC(=O)NC3=O)C4=O)[C@@H](O)[C@H]2O)c(=O)[nH]1` (stereo partly drawn), the inhibition result in test [1] was “inactive”.
